Data set [1] deals with Mus musculus. Kind of data set: (§1) Toxicity in po dosed mouse. The note with it: in vivo. Format: organism-based. In short, it runs like this:
(§2)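 Acute toxicity was tested in mice given the compound orally. The LD50 was reported in mg/kg or g/kg.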

In data set [2] the target is Sodium-dependent dopamine transporter (Rattus norvegicus, UniProt P23977). Kind of data set: Inhibition of [3H]dopamine reuptake at rat brain frontal cortex dopamine transporter. Format: tissue-based. The gist of the method: (§3)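 Rat frontal cortex synaptosomes prepared at 4 °C: tissue homogenized in ice-cold 0.32 M sucrose, spun at 1500g for 10 min, and the supernatant spun at 20,000g for 30 min. The pellet was resuspended in buffer and protein measured. Synaptosomes were preincubated with compound 5 min at 37 °C, then given 300 nM [3H]-DA or [3H]-NA for 5 min at 37 °C. Uptake was stopped on ice and samples filtered and washed with artificial cerebral fluid before scintillation counting. Active uptake was taken as the 37 °C minus 0 °C difference.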
Sodium-dependent dopamine transporter, sequence (P23977 whole entry): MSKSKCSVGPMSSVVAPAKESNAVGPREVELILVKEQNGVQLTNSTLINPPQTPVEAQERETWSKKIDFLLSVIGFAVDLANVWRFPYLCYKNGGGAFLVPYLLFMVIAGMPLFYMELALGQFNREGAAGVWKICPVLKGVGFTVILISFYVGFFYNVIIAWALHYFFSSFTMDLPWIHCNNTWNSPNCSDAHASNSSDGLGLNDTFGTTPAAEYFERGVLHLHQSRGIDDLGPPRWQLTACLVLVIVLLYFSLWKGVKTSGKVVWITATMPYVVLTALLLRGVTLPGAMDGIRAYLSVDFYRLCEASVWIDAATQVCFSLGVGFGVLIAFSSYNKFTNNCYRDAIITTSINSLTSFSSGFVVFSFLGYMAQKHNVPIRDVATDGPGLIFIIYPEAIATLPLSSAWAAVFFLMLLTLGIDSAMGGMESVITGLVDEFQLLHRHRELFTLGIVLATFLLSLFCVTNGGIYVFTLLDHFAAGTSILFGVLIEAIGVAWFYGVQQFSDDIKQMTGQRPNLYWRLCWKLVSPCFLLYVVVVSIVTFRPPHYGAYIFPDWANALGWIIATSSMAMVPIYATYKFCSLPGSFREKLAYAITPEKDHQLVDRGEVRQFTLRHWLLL

Another data set deals with Transporter (Rattus norvegicus, UniProt Q63380). Kind of data set: Inhibition of [3H]norepinephrine reuptake at rat brain frontal cortex norepinephrine transporter. In kind it is tissue-based. The gist of the method: as §3
Transporter, sequence (Q63380 whole entry): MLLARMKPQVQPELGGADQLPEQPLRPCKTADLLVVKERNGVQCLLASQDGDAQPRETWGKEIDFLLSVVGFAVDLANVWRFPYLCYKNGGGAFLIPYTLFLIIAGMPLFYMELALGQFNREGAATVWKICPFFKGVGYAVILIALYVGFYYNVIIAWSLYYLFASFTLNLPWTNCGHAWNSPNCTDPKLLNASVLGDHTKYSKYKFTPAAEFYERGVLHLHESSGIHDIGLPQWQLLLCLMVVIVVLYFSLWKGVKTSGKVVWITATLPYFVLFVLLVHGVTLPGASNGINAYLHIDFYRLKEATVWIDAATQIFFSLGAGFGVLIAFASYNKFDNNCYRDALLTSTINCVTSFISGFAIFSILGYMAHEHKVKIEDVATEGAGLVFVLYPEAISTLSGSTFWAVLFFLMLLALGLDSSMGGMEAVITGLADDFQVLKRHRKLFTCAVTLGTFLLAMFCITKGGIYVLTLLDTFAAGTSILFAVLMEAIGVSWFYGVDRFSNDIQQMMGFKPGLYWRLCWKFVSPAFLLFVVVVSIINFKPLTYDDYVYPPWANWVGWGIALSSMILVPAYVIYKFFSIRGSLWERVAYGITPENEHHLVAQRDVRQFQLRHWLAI
The target of data set [3] is Sodium-dependent serotonin transporter (Rattus norvegicus, UniProt P31652). Kind of data set: Inhibition of [3H]5HT reuptake at rat brain frontal cortex serotonin transporter. In kind it is tissue-based. In short, it runs like this: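 Rats were decapitated and the frontal cortex was dissected on ice. The tissue was homogenised in ice-cold 0.32 M sucrose and spun at 1500g for 10 min, then the supernatant at 20,000g for 30 min (4 °C). Synaptosomes were preincubated with compound for 5 min at 37 °C. [3H]-5-HT (300 nM) was added for 5 min at 37 °C. The reaction was stopped on ice, then filtered and counted. Active uptake was taken as the 37 °C minus 0 °C difference.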
Sodium-dependent serotonin transporter, sequence (P31652 whole entry): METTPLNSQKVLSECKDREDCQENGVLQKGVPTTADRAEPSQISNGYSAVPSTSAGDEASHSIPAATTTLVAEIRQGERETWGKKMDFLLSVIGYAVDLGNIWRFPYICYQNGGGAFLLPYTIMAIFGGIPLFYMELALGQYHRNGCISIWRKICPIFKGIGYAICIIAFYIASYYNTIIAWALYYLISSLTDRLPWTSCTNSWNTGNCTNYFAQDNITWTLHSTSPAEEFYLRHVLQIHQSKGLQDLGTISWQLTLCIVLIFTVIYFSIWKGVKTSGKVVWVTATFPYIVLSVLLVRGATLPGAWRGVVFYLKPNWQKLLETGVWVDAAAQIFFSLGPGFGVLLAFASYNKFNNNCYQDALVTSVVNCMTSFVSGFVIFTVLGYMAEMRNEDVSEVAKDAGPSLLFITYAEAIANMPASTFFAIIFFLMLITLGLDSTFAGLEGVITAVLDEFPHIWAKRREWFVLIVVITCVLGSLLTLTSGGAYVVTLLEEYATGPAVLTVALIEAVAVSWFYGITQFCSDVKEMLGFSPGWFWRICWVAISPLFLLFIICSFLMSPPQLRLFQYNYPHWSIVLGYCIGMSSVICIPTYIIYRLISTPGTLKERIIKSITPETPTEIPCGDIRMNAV

Data set [4] deals with Mus musculus. Kind of data set: Antidepressant activity in po dosed mouse by forced tail suspension assay. Format: functional. The gist of the method: (§4)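 Mice received a single oral dose of each isomer; the ED50 (mg/kg) was derived from the forced swimming and tail suspension tests.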
Data set [5] can be described thus: as §1. Format: organism-based. The note with it: in vivo. The gist of the method:
as §2

Data set [6] relates to Mus musculus. Kind of data set: Antidepressant activity in po dosed mouse by forced swimming test. Format: functional. In short, it runs like this:
as §4

A value given as a limit tells only on which side of the number the result lay.

For the molecule `COc1ccc2cc([C@H](O)[C@@H](C)N3CCN(Cc4ccccc4)CC3)ccc2c1Cl` (racemic), in the data set on Mus musculus [1], the LD50 was over 220 mg/kg.

Molecule `COc1ccc2cc([C@H](O)[C@H](C)N3CCN(Cc4ccccc4)CC3)ccc2c1Cl` (racemic) yielded an LD50 in the data set with Mus musculus [1] of over 1500 mg/kg.

`COc1ccc2cc([C@@H](O)[C@@H](C)N3CCN(Cc4ccccc4)CC3)ccc2c1Cl`: the IC50 in data set [2] is over 1000 µM; on Transporter it was 1.25 µM; in data set [3], 0.375 µM. The molecule further came in with an ED50 in the data set with Mus musculus [4] of 24.5 mg/kg. In data set [5], this molecule displayed an LD50 of 200 mg/kg.

In the case of `COc1ccc2cc([C@H](O)[C@H](C)N3CCN(Cc4ccccc4)CC3)ccc2c1Cl`, the figures for the IC50 (in data set [2]; at Transporter; in data set [3]) were over 1000 µM, 0.425 µM and 0.825 µM, respectively. The 50% effect level in the data set with Mus musculus [4] (ED50) was put at a dose of 27.9 mg/kg. The molecule also yielded an LD50 in the data set with Mus musculus [1] of 300 mg/kg.

With `COc1ccc2cc([C@H](O)[C@@H](C)N3CCN(Cc4ccccc4)CC3)ccc2c1Cl`, the values for the IC50 (in data set [2]; against Transporter; in data set [3]) were 10 µM, 7 µM and 0.548 µM, respectively. For the same molecule, the ED50 in the data set on Mus musculus [4] came out at 16.5 mg/kg; with Mus musculus [6] it was 24.5 mg/kg. Further, in the data set on Mus musculus [1], the LD50 is 1171 mg/kg.

Take `COc1ccc2cc([C@@H](O)[C@H](C)N3CCN(Cc4ccccc4)CC3)ccc2c1Cl`: on Transporter, the IC50 is 0.185 µM. This molecule also came in with an ED50 in the data set on Mus musculus [4] of 12.6 mg/kg. The same molecule showed an LD50 in data set [5] of 1030 mg/kg.

For the origin of these results see ChEMBL document CHEMBL1158499, “Synthesis and antidepressant activity of optical isomers of 2-(4-benzylpiperazin-1-yl)-1-(5-chloro-6-methoxynaphthalen-2-yl) propan-1-ol (SIPI5056)” (Bioorg Med Chem Lett, 2010).
